Laboratory results as given in ChEMBL document CHEMBL1126117, “Synthesis and chemical characterization of N-substituted phenoxazines directed toward reversing vinca alkaloid resistance in multidrug-resistant cancer cells” (J Med Chem, 1992).

Tests used:
GC3/Cl [1] = assay: Concentration required to produce 10% reduction in clonogenic survival of GC3/Cl cell line.; type: functional, cell-based; conditions: Homo sapiens
Procedure, shortened: (§1)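 Clonogenic survival. KBChR-8-5 cells were plated in triplicate at 1000/well and GC3 cells at 3000/well. After 24 h the medium was replaced with fresh medium holding modulator at 1-100 μM (final 0.1% DMSO). Cells were kept 7 days at 37 °C, then stained with crystal violet and the colonies counted. The 50% and 10% colony-reduction concentrations were read from concentration-survival curves versus controls.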

GC3/Cl [2] = assay: Concentration required to produce 50% reduction in clonogenic survival of GC3/Cl cell line.; type: functional, cell-based; conditions: Homo sapiens; procedure, shortened: as §1
GC3/Cl [3] = assay: Inhibitory concentration was evaluated by measuring the potentiation of VCR cytotoxicity in GC3/Cl cell line.; type: functional, cell-based; conditions: Homo sapiens
Procedure, shortened: (§2)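 Colony-formation assay. Cells were given graded VCR or VLB continuously for 7 days at 37 °C, with or without modulator at the concentration that alone reduced colony formation by 10%. Colonies were then stained with crystal violet and counted. Vinca IC50 values were derived with and without modulator, and the result was expressed as fold potentiation.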

GC3/Cl [4] = assay: Inhibitory concentration was evaluated by measuring the potentiation of VLB cytotoxicity in GC3/Cl cell line.; type: functional, cell-based; conditions: Homo sapiens; procedure, shortened: as §2
GC3/Cl [5] = assay: Increase in the accumulation of vinblastine in multi-drug resistant GC3/Cl (human adenocarcinoma) cell line in vitro.; type: functional; parameters: concentration or dose not given beside the values
KB [6] = assay: Increase in the accumulation of vincristine in multi-drug resistant KB8-5 (HeLa variant) cell line in vitro.; type: functional, Homo sapiens; parameters: concentration or dose not given beside the values
Procedure, shortened: (§3)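 Radiolabel accumulation. Cell monolayers (2×10^6 cells, attached overnight; KBChR-8-5 kept with 10 ng/mL colchicine) were washed and held 10 min in physiologic Tris buffer. They were then given serum-free RPMI-1640 in 25 mM Hepes, pH 7.4, with [3H]VCR (70.4 nM) or [3H]VLB (49.5 nM), ±modulator at 100 μM (<0.1% DMSO), for 2 h at room temperature. Cells were washed in ice-cold PBS, trypsinized and scintillation-counted, with cell number counted per dish. Percent control = uptake with/without modulator ×100. Mean of two experiments, each done in triplicate.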

KB [7] = assay: Concentration required to produce 50% reduction in clonogenic survival of KB8-5 cell line.; type: functional, cell-based; conditions: Homo sapiens; procedure, shortened: as §1
KB [8] = assay: Inhibitory concentration was evaluated by measuring the potentiation of VCR cytotoxicity in KB8-5 cell line.; type: functional, cell-based; conditions: Homo sapiens; procedure, shortened: as §2
KB [9] = assay: Inhibitory concentration was evaluated by measuring the potentiation of VLB cytotoxicity in KB8-5 cell line.; type: functional, cell-based; conditions: Homo sapiens; procedure, shortened: as §2
KB [10] = assay: Increase in the accumulation of vinblastine in multi-drug resistant KB8-5 (HeLa variant) cell line in vitro.; type: functional, Homo sapiens; parameters: concentration or dose not given beside the values; procedure, shortened: as §3
KB [11] = assay: Concentration required to produce 10% reduction in clonogenic survival of KB8-5 cell line.; type: functional; conditions: Homo sapiens; procedure, shortened: as §1
KB [12] = assay: Percent control was evaluated by measuring the ability to increase the vinca alkaloid, vinblastine(VLB) in KB8-5 cell line.; type: functional, Homo sapiens; procedure, shortened: as §3
KB [13] = assay: Percent control was evaluated by measuring the ability to increase the vinca alkaloid, vincristine(VCR) in KB8-5 cell line.; type: functional, Homo sapiens; procedure, shortened: as §3
GC3/Cl [14] = assay: Increase in the accumulation of vincristine in multi-drug resistant GC3/Cl (human adenocarcinoma) cell line in vitro.; type: functional

Structure (SMILES) | IC10 (GC3/Cl [1]) | IC50 (GC3/Cl [2]) | IC50 (GC3/Cl [3]) | IC50 (GC3/Cl [4]) | Control (GC3/Cl [5]) | Control (KB [6]) | IC50 (KB [7]) | IC50 (KB [8]) | IC50 (KB [9]) | Control (KB [10]) | IC10 (KB [11]) | Control (KB [12]) | Control (KB [13]) | Control (GC3/Cl [14])
ClCCCN1c2ccccc2Oc2ccccc21 | 50 µM | 83 µM | 0.002 µM | 0.0017 µM | 570% | 454% | 57 µM | 0.0118 µM | 0.0053 µM | 342% | 20 µM |  |  | 
c1ccc2c(c1)Oc1ccccc1N2CCCCN1CCCC1 |  | 7 µM |  |  | 1315% | 198% | < 7 µM |  |  | 477% |  |  |  | 
c1ccc2c(c1)Oc1ccccc1N2CCCCN1CCCCC1 |  | 7 µM |  |  | 1121% | 196% | < 7 µM |  |  | 1071% |  |  |  | 
ClCCCCN1c2ccccc2Oc2ccccc21 |  |  |  |  | 361% | 398% |  |  |  | 792% |  |  |  | 
O=C(CCl)N1c2ccccc2Oc2ccccc21 |  |  |  |  |  |  |  |  |  |  |  | 236% | 138% | 
CCN(CC)CCCN1c2ccccc2Oc2ccccc21 |  | 10 µM |  |  | 1025% | 546% | 15 µM |  |  | 2123% |  |  |  | 
OCCN1CCN(CCCCN2c3ccccc3Oc3ccccc32)CC1 |  | 7 µM |  |  | 1340% | 91% | < 7 µM |  |  | 188% |  |  |  | 
OCCN1CCN(CCCN2c3ccccc3Oc3ccccc32)CC1 |  |  |  |  | 879% | 343% |  |  |  | 824% |  |  |  | 
O=C(N1c2ccccc2Oc2ccccc21)C(F)(F)F |  |  |  |  |  | 415% |  |  |  | 827% |  |  |  | 230%
O=C(CN1CCCCC1)N1c2ccccc2Oc2ccccc21 | 40 µM | 88 µM | 0.0029 µM | 0.0022 µM |  | 326% | 73 µM | 0.006 µM | 0.0023 µM | 2023% | 40 µM |  |  | 
CCN(CC)CCCCN1c2ccccc2Oc2ccccc21 |  |  |  |  | 737% | 211% |  |  |  | 697% |  |  |  | 
c1ccc2c(c1)Oc1ccccc1N2CCCN1CCCCC1 |  |  |  |  | 633% | 435% |  |  |  | 1227% |  |  |  | 
OCCN(CCO)CCCCN1c2ccccc2Oc2ccccc21 |  | 16 µM |  |  | 1165% | 92% | < 10 µM |  |  | 403% |  |  |  | 
CCN(CC)CC(=O)N1c2ccccc2Oc2ccccc21 |  |  |  |  |  | 184% |  |  |  | 953% |  |  |  | 160%
O=C(CN1CCN(CCO)CC1)N1c2ccccc2Oc2ccccc21 |  |  |  |  |  | 280% |  |  |  | 776% |  |  |  | 
c1ccc2c(c1)Oc1ccccc1N2CCCN1CCOCC1 | 25 µM | 40 µM | 0.0021 µM | 0.002 µM | 960% | 742% | 73 µM | 0.0019 µM | 0.0016 µM | 1717% | 25 µM |  |  | 
c1ccc2c(c1)Oc1ccccc1N2CCCCN1CCOCC1 | 10 µM | 17 µM | 0.0024 µM | 0.002 µM | 1175% | 702% | 18 µM | 0.0045 µM | 0.002 µM | 2684% | 6 µM |  |  | 
O=C(CN1CCCC1)N1c2ccccc2Oc2ccccc21 |  |  |  |  |  | 188% |  |  |  | 776% |  |  |  | 
COc1ccc(CCN(C)CCCC(C#N)(c2ccc(OC)c(OC)c2)C(C)C)cc1OC (stereo not given) |  |  |  |  |  |  |  |  |  | 1124% |  |  |  | 
c1ccc2c(c1)Oc1ccccc1N2CCCN1CCCC1 |  |  |  |  | 757% | 408% |  |  |  | 969% |  |  |  | 250%
OCCN(CCO)CCCN1c2ccccc2Oc2ccccc21 | 25 µM | 37 µM | 0.0048 µM | 0.002 µM | 1070% | 473% | 38 µM | 0.0059 µM | 0.0027 µM | 1666% | 25 µM |  |  | 
O=C(CN1CCOCC1)N1c2ccccc2Oc2ccccc21 |  |  |  |  |  | 290% |  |  |  | 674% |  |  |  | 
